Calls of active or inactive are those of the source.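 Rule for the calls, unless noted: active = viability at or below 30% in both replicate assays; inconclusive = viability at or below 30% in just one of the two assays; inactive = the rest.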 Peptide text beside a SMILES is read from it.
Columns and labels:
[1] = molecular target: Pantothenate synthetase (Mycobacterium tuberculosis (strain ATCC 25618 / H37Rv)) (UniProt P9WIL5); test: Recombinant Mtb pantothenate synthetase (PanC) inhibitors, coupled enzyme, confirmatory (AID 375; call rule not given here;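 note: 0% = full reaction with vehicle and 100% = no enzyme background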); settings: coupled enzyme assay; at 10 µM, stronger effect = higher value
Pantothenate synthetase (Mycobacterium tuberculosis (strain ATCC 25618 / H37Rv)), sequence (P9WIL5 whole entry, looked up): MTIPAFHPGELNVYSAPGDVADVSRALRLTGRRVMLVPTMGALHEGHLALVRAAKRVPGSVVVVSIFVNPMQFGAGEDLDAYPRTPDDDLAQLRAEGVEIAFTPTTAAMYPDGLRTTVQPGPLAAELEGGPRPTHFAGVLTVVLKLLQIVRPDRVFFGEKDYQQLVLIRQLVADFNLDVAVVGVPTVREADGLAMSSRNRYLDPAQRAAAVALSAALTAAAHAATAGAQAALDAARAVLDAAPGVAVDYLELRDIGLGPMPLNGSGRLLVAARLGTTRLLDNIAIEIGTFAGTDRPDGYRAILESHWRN

[2] = reducers of endogenous Her2 protein level, primary screen, SKBR3 breast tumor cells, AlphaScreen, ATP viability (AID 461;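 active = Her2 level under about 52% in both replicate screens, with viability over 70% of control, limit read from the data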;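 for Her2 level: lower value means less Her2 protein in the cells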;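 for viability: percent of carrier control wells set as 100% viability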); settings: 18-24 h, measured here: SKBR3 viability, ATP luminescence, at 10 µM
[3] = molecular target: Receptor tyrosine-protein kinase erbB-2 (Homo sapiens) (UniProt P04626); test: as above; settings: 18-24 h, at 10 µM, stronger effect = lower value
Receptor tyrosine-protein kinase erbB-2 (Homo sapiens), sequence (P04626 whole entry, looked up): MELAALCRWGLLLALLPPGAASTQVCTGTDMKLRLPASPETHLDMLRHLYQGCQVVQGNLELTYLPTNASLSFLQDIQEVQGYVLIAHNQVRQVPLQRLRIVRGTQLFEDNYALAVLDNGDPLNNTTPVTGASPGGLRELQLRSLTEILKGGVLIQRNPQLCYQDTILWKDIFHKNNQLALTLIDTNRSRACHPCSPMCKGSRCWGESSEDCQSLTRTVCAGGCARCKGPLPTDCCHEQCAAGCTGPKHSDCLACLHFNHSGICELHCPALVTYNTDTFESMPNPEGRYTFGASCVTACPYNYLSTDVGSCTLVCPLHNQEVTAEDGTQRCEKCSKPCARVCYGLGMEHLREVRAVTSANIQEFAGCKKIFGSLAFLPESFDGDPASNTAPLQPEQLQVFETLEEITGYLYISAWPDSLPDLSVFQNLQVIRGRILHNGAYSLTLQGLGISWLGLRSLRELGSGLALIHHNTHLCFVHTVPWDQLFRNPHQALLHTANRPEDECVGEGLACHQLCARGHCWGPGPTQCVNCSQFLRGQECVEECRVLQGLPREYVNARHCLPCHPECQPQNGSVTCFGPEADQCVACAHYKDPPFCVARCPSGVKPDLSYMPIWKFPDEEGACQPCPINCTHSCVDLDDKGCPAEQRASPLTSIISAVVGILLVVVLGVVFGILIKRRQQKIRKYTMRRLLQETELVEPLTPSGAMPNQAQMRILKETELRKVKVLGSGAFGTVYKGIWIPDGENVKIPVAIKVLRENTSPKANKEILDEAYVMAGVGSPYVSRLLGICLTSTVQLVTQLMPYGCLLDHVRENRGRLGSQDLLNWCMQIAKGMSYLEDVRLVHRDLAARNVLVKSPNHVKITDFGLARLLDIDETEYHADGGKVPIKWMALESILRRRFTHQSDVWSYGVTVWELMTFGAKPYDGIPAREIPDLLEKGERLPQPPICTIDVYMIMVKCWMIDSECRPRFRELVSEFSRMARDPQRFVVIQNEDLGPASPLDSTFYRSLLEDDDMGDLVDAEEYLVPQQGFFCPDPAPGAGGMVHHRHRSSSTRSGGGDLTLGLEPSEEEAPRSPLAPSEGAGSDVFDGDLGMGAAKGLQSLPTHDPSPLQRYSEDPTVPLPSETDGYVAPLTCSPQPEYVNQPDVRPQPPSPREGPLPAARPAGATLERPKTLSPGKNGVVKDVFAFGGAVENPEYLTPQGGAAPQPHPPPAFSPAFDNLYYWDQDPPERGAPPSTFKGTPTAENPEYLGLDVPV

[4] = SK-BR-3 cell growth inhibitors, pilot screen, 24 h, human (AID 572;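 active = viability at or below 10% of carrier control in both of two separate runs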;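 note: compound exposure lasted between 18 and 24 h rather than exactly 24 h; 100% = carrier-treated control wells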); settings: SK-BR-3 viability, CellTiter-Glo luminescence, at 10 µM, stronger effect = lower value
[5] = HUVEC growth inhibition – cell-based, human, primary screen (AID 575); settings: HUVEC proliferation, CellTiter-Glo luminescence, 72 h; at 10 µM; stronger effect = lower value;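 note: 100% = median of untreated cell wells with 0.1% DMSO on each plate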
Summary of the method: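 system = HUVEC primary cells | amount = 1250 cells/well | buffer or medium = supplemented EBM, 2% fetal bovine serum | dosing = single-point 10 µM, DMSO 0.1% final | times = 72 h compound incubation | detection = CTG luminescence | read-out = % viability relative to median vehicle-well signal on each plate | control set = vehicle and MePR control wells | format = collagen-coated 384-well format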

[6] = growth inhibitors of H69AR lung tumor, primary screen, human, duplicate replicates (AID 580;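 active = viability at or under a set limit in both replicates, limit being median viability minus 3 SD, cut at about 48% in these data, passing the limit was not always enough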;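 note: 100% = mean luminescence of untreated wells and 0% = no signal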); settings: H69AR lung tumor cells viability, ATP luminescence, 72 h; at 10 µM; stronger effect = lower value
[7] = reversal of MRP1-mediated doxorubicin resistance, pilot screen, H69AR cells, doxorubicin co-treatment (AID 601;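 active = viability loss from added drug above about 55%, and viability with drug at most 40%, in both replicates, limit read from the data, passing the limit was not always enough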); settings: CellTiter-Glo, 72 h, at 10 µM; for differential viability (reversal): stronger effect = higher value
[8] = 384-well plate pilot, post-Golgi transport modulator project, inhibition of yeast transport mutant growth (AID 636; in the data active = inhibition above about 31%); settings: absorbance 615 nm, about 18 h, stronger effect = higher value
[9] = growth suppression of yeast trafficking mutant, preliminary HTS, modulators of trafficking downstream of Golgi apparatus project, 1536-format plate, OD 615 nm (AID 637; in the data active = inhibition above about 30%); settings: yeast transport mutant growth, absorbance 615 nm, 18 h; stronger effect = higher value
[10] = H69AR cells + 2 uM doxorubicin, measured here: viability with 2 uM doxorubicin, stronger effect = lower value
[11] = H69AR cells, compound alone cytotoxicity

Structure (SMILES)	inhibition [1]	viability [2] [%]	Her2 level [3]	viability [4]	viability [5]	viability [6]	differential viability (reversal) ([7]; H69AR cells + 2 uM doxorubicin)	viability [7, 10] [%]	viability [7, 11] [%]	inhibition [8]	inhibition [9]
CC(C)(C)OC(=O)c1c(N)n(Cc2ccco2)c2nc3ccccc3nc12	3% (inactive)	98.5	76% (inactive)	98.5% (inactive)	62.5% (inactive)	65.4% (inactive)	-9.48% (inactive)	74.8	65.4	0.79% (inactive)	-6.13% (inactive)
CC(C)(C)P(=O)(c1ccncc1)N1CCCC1 (stereo not drawn)	4% (inactive)			111% (inactive)	105% (inactive)	92.8% (inactive)	-5.79% (inactive)	98.6	92.8	-7.3% (inactive)	-2.18% (inactive)
CCC(=NCCCN1CCOCC1)c1c(O)n(Cc2ccccc2)c(=O)[nH]c1=O	0% (inactive)	108	107% (inactive)	108% (inactive)	84.3% (inactive)	89.2% (inactive)	-1.53% (inactive)	90.7	89.2	-5.41% (inactive)	-5.56% (inactive)
Clc1ccc(COC(Cn2ccnc2)c2ccc(Cl)cc2Cl)c(Cl)c1 (stereo not drawn)	2% (inactive)	105	20% (active)	105% (inactive)	9.27% (active)		-27.5% (inactive)	58.6	31		
CC(=O)C1C(=O)NC23CCCCC2C1c1ccccc1O3 (stereo not drawn)	0% (inactive)	88	91.5% (inactive)	88% (inactive)	109% (inactive)	99.3% (inactive)	4.31% (inactive)	95	99.3	-3.87% (inactive)	-0.16% (inactive)
COc1ccc(CC[n+]2cc(/N=C(\C)[O-])on2)cc1OC	0% (inactive)			146% (inactive)	93.9% (inactive)	92.1% (inactive)	-3.11% (inactive)	95.2	92.1	0.52% (inactive)	4.26% (inactive)
CCCC(=O)OCC[N+](C)(C)C	0% (inactive)			83% (inactive)	93.4% (inactive)	101% (inactive)	-4.88% (inactive)	106	101	1.04% (inactive)	40.7% (active)
CCN1CCN(c2ncnc3ccc(Br)cc23)CC1	0% (inactive)	100	110% (inactive)	100% (inactive)	59.2% (inactive)	91.2% (inactive)	-8.96% (inactive)	100	91.2	-0.79% (inactive)	5.25% (inactive)
CC1=NOC2(C)Nc3ncnn3C(c3ccccc3)C12 (stereo not drawn)	0% (inactive)			118% (inactive)	93% (inactive)	94.5% (inactive)	-3.04% (inactive)	97.5	94.5	-6.03% (inactive)	7.9% (inactive)
CCN1c2nc3ccccn3c(=O)c2CC2(C(=O)N(C)C(=O)N(C)C2=O)C1C (stereo not drawn)	0% (inactive)			119% (inactive)	104% (inactive)	96% (inactive)	5.97% (inactive)	90	96	-9.18% (inactive)	2.9% (inactive)
CC(=NCc1ccc2c(c1)OCO2)c1c(O)n(C)c(=O)n(C)c1=O	6% (inactive)	94	90% (inactive)	94% (inactive)	92.8% (inactive)	98% (inactive)	1.15% (inactive)	96.9	98	-4.42% (inactive)	-2% (inactive)
CC(C)C[C@H](NC(=O)[C@@H]1CCCN1C(=O)[C@@H](N)Cc1ccc(O)cc1)C(=O)NCC(N)=O (H-YPLG-NH2)	0% (inactive)			105% (inactive)	96.2% (inactive)	97.6% (inactive)	0.84% (inactive)	96.8	97.6	-2.73% (inactive)	0.33% (inactive)
C[N+]1(C)[C@@H]2CC(OC(=O)[C@H](CO)c3ccccc3)C[C@H]1[C@@H]1O[C@@H]12 (stereo partly drawn)	0% (inactive)			97% (inactive)	101% (inactive)	106% (inactive)	8.56% (inactive)	97.7	106	-2.21% (inactive)	8.67% (inactive)
Cc1ccccc1NC1=NCCCS1	3% (inactive)	106	101% (inactive)	106% (inactive)	99.3% (inactive)	95.1% (inactive)	-1.09% (inactive)	96.1	95.1	-4.61% (inactive)	-0.67% (inactive)
CCCCn1c(O)c(C(C)=NCCc2ccccc2)c(=O)[nH]c1=O	0% (inactive)	88.5	89.5% (inactive)	88.5% (inactive)	95.6% (inactive)	100% (inactive)	4.16% (inactive)	95.9	100	-0.26% (inactive)	9.51% (inactive)

From PubChem BioAssay
